In PubChem BioAssay:
Inconclusive results are not listed.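 How the source made its calls, unless noted: active means cell viability at or below a set limit in both duplicate runs, the limit being the all-compound median minus 4 SD (cut at about 23% in these data, passing the limit was not always enough); inconclusive means no clear call, values can overlap the other calls; inactive means the rest.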

How the values were obtained:
[1] = S. cerevisiae growth inhibition in permissive medium (OD615), pilot counter-assay for S. cerevisiae lifespan shortening project, permissive growth control (AID 705;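 active means growth inhibition above 25% in both replicates, a cutoff set 3 SD above the mean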); details: OD615, 24 h, at 10 µM, stronger effect = higher value
Method in brief: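 System: S. cerevisiae with engineered DeaD lifespan system / Measured by: absorbance (optical density) at 615 nm / Read-out: reduction in yeast growth (OD615) / Times: 4 h cell pre-growth, 24 h exposure at 30 °C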

[2] = S. cerevisiae growth inhibition in restrictive medium, OD615, pilot screen, restrictive growth control, yeast lifespan reduction project (AID 706;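 active means growth inhibition above a set limit, 3 SD over mean compound inhibition, in both replicates, cut at about 43% in these data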;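 further: modified DeaD lifespan yeast strain shifted to restrictive glucose medium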); details: OD615, 48 h, at 10 µM, stronger effect = higher value
Method in brief: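 System: Engineered S. cerevisiae DeaD strain | Buffer or medium: Glucose-based CSMM-D restrictive medium | Schedule: 4 h pre-incubation, 48 h exposure at 30 °C | Technique: Optical density at 615 nm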

[3] = doxorubicin toxicity protection in MRP-1 cells – H69AR cells, CellTiter-Glo, duplicate, MRP-1 activator project, pilot screen (AID 807;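 active means viability increase at or above a cutoff of the median across tested compounds plus 3 SD, cut at about 8.5% in these data, passing the limit was not always enough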;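 further: compound pretreatment 18-22 h then 72 h combined with doxorubicin; 0% = doxorubicin alone and 100% = vehicle without doxorubicin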); details: H69AR viability with doxorubicin, CellTiter-Glo luminescence; at 10 µM; stronger effect = higher value
[4] = viability of HCT116 without oncogenic beta-catenin – human colon tumor cells, pilot screen (AID 823); details: HCT116 beta-catenin knockout viability, CellTiter-Glo, 60 h; at 10 µM; stronger effect = lower value;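 further: 0% = wells killed by 20 µM Hyamine and 100% = untreated DMSO cell wells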
[5] = viability of PTEN-null HCT116 cells – cell-based, HCT116 clonal line, CellTiter-Glo, pilot screen (AID 824;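 active means viability at or below 27.92% in each of two runs, the all-compound median minus 4 SD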;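 further: 0% = 20 µM Hyamine control and 100% = vehicle cell control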); details: HCT116 PTEN-deleted viability, 60 h, at 10 µM, stronger effect = lower value
[6] = RAM pathway blockade in budding yeast – dse1pr::URA3 reporter, 5-FOA selection, pilot screen (AID 869;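 active means inhibition over a set limit, the all-compound mean plus 3 SD, in both replicate runs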;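 further: 0% = DMSO wells with no growth and 100% = 10 µM 1-NA-PP1 with full growth; RAM network block rescues cells from 5-FOA so hits raise OD615 growth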); details: S. cerevisiae dse1pr::URA3 5-FOA growth, OD615, 2 d; at 10 µM; stronger effect = higher value; strain carries analog-sensitive mutant Cbk1 kinase
[7] = RAM signaling pathway blockade in yeast – S. cerevisiae, Pdr1DBD-CYC8 efflux-inhibited sensitized strain, primary screen (AID 1298;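 active means RAM network inhibition above 8.4% in each of two replicates, 3 SD over the compound average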;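 further: 0% = DMSO untreated cells without growth and 100% = 10 µM 1-NA-PP1 full growth; higher means more yeast growth rescued from 5-FOA killing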); details: S. cerevisiae cbk1-as DSE1-URA3 strain, 5-FOA growth OD615, 2 d; at 50 µM; stronger effect = higher value

Cc1ccccc1C(=O)NCCN=C1NS(=O)(=O)c2ccccc21
inactive: growth inhibition [1] -7.76% | growth inhibition [2] 10.5% | viability increase [3] 0.1% | viability [4] 113% | viability [5] 103% | inhibition [6] 0.69% | RAM network inhibition [7] 1.88%

CCC(Sc1nc2ccccc2[nH]1)C(=O)Nc1cc(C)on1 (stereo unspecified)
inactive: growth inhibition [1] -13% | growth inhibition [2] -17.9% | viability increase [3] 1.02% | viability [4] 100% | viability [5] 101% | inhibition [6] 1.1% | RAM network inhibition [7] -0.37%

Cc1cc(N2C(=O)C3CC=CCC3C2=O)cc(C)c1Br (stereo unspecified)
inactive: growth inhibition [1] -3.4% | growth inhibition [2] -11.6% | viability increase [3] -1.05% | viability [4] 95.5% | viability [5] 95.2% | inhibition [6] 2.22% | RAM network inhibition [7] 6.44%

COc1cc(-c2nc3cnccn3c2Nc2ccccc2)ccc1O
inactive: growth inhibition [1] -7.8% | growth inhibition [2] 0.535% | viability increase [3] -5.59% | viability [4] 47.8% | viability [5] 44.7% | inhibition [6] 2.43% | RAM network inhibition [7] 0.41%

Cc1ccc(C2/C(=C(/O)c3ccc(Cl)cc3)C(=O)C(=O)N2CC2CCCO2)o1 (stereo unspecified)
inactive: growth inhibition [1] -7.4% | growth inhibition [2] 12.5% | viability increase [3] -3.2% | viability [4] 95.1% | viability [5] 96.4% | inhibition [6] 0.77% | RAM network inhibition [7] -0.36%

COCCCNC(=O)c1ccccc1Oc1ccccc1
inactive: growth inhibition [1] -8.28% | growth inhibition [2] -2.05% | viability increase [3] -1.39% | viability [4] 96.3% | viability [5] 97% | inhibition [6] 1.46% | RAM network inhibition [7] 1.58%

O=C(CSc1nnc(-c2ccccn2)n1Cc1ccco1)c1ccc(Cl)cc1
inactive: growth inhibition [1] 1.63% | growth inhibition [2] 23.2% | viability increase [3] -2.56% | viability [4] 85.8% | viability [5] 82% | inhibition [6] 2.6% | RAM network inhibition [7] 4.4%

COC(=O)c1cn(NC(=O)c2ccc3c(c2)OCO3)c(=O)c2ccccc12
inactive: growth inhibition [1] -4.02% | growth inhibition [2] -1.45% | viability increase [3] -2.75% | viability [4] 96.3% | viability [5] 97.3% | inhibition [6] 1.44% | RAM network inhibition [7] 6.69%

O=C1c2ccccc2C(=O)N1CCCc1nc2ccccc2c(=O)n1Cc1ccco1
inactive: growth inhibition [1] -12.9% | growth inhibition [2] -12.6% | viability increase [3] -1.68% | viability [4] 93.6% | viability [5] 93.5% | inhibition [6] 3.96% | RAM network inhibition [7] 7.66%

O=C(CCCSc1nc2sc3c(c2c(=O)[nH]1)CCC3)NCCCO
inactive: growth inhibition [1] -8.91% | growth inhibition [2] 6.12% | viability increase [3] 0.57% | viability [4] 102% | viability [5] 99.8% | inhibition [6] 0.14% | RAM network inhibition [7] 1.44%

CC(C)c1nnc(NC(=O)CCN2C(=O)c3ccccc3C2=O)s1
inactive: growth inhibition [1] -11.7% | growth inhibition [2] -0.03% | viability increase [3] 0.32% | viability [4] 104% | viability [5] 106% | inhibition [6] 3.73% | RAM network inhibition [7] 5.82%

Cc1cc(NC(=O)Nc2cccc3ccccc23)no1
inactive: growth inhibition [1] -3.55% | growth inhibition [2] 1.52% | viability increase [3] -4% | viability [4] 95.3% | viability [5] 89.1% | inhibition [6] -0.175% | RAM network inhibition [7] 5.09%

COCCN1Cc2cccc(C(=O)NCc3ccccn3)c2C1=O
inactive: growth inhibition [1] -2.71% | growth inhibition [2] -0.385% | viability increase [3] -0.59% | viability [4] 103% | viability [5] 110% | inhibition [6] 0% | RAM network inhibition [7] 1.61%

N/C(CC(=O)Nc1cccc(C(F)(F)F)c1)=N/O
inactive: growth inhibition [1] -0.19% | growth inhibition [2] 2.58% | viability increase [3] -1.91% | viability [4] 96.5% | viability [5] 101% | inhibition [6] 1.16% | RAM network inhibition [7] 4.4%

O=C(CCNS(=O)(=O)c1cccc2nonc12)NCCc1ccc(Cl)cc1
inactive: growth inhibition [1] -2.56% | growth inhibition [2] -9.13% | viability increase [3] 5.07% | viability [4] 90% | viability [5] 101% | inhibition [6] -0.08% | RAM network inhibition [7] 3%

CSc1ccc(C2C(C#N)=C(N)N(c3ccccc3)C3=C2C(=O)CCC3)cc1 (stereo unspecified)
inactive: growth inhibition [1] -11.5% | growth inhibition [2] -19.7% | viability increase [3] -7.43% | viability [4] 69.5% | viability [5] 74.6% | inhibition [6] 1.18% | RAM network inhibition [7] 2.23%

CCc1cc(C(=O)Cc2cnn(-c3ccccc3)c2)c(O)cc1O
inactive: growth inhibition [1] -6.31% | growth inhibition [2] -9.12% | viability increase [3] -2.95% | viability [4] 101% | viability [5] 99.1% | inhibition [6] 1.42% | RAM network inhibition [7] 3.54%

C=CCn1c(=O)/c(=C/c2cc(OC)c(OC)c(OC)c2)s/c1=C(/C#N)c1nc2ccccc2n1C
inactive: growth inhibition [1] -4.25% | growth inhibition [2] 8.29% | viability increase [3] -3.61% | viability [4] 46.3% | viability [5] 50.9% | inhibition [6] 3.67% | RAM network inhibition [7] 4.52%
